Measurements: ChEMBL document CHEMBL4020827, “Targeting Multiple Effector Pathways in Pancreatic Ductal Adenocarcinoma with a G-Quadruplex-Binding Small Molecule” (J Med Chem, 2018)

Columns and labels:
MIA PaCa-2 [1] = assay: Effect on MAPK9 gene expression in human MIAPaCa2 cells at 400 nM after 24 hrs by RNA sequence analysis relative to control; type: functional
PANC-1 [2] = assay: Effect on FASN gene expression in human PANC1 cells at 400 nM after 24 hrs by RNA sequence analysis relative to control; type: functional
In short: (§1)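 PANC-1 (0.35 x 10^6) or MIA PaCa-2 (1.5 x 10^6) cells seeded overnight in 60 mm plates, then exposed to 400 nM compound for 6 or 24 h; untreated cells as controls. Cells were mycoplasma-free and STR-certified. Differential expression by RNA-seq, called at FDR < 0.1.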

MIA PaCa-2 [3] = assay: Effect on PARD6A gene expression in human MIAPaCa2 cells at 400 nM after 24 hrs by RNA sequence analysis relative to control; type: functional
MIA PaCa-2 [4] = assay: Effect on SHANK2 gene expression in human MIAPaCa2 cells at 400 nM after 24 hrs by RNA sequence analysis relative to control; type: functional
In short: (§2)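 RNA-seq: cells seeded overnight in 60 mm plates (PANC-1 0.35 x 10^6, MIA PaCa-2 1.5 x 10^6 cells/well), then exposed to 400 nM compound for 6 or 24 h against untreated controls. Cell lines mycoplasma-free by RNA-capture ELISA and STR-profiled. Differentially expressed genes called at FDR < 0.1.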

MIA PaCa-2 [5] = assay: Effect on ROBO3 gene expression in human MIAPaCa2 cells at 400 nM after 6 hrs by RNA sequence analysis relative to control; type: functional; in short: as §2
PANC-1 [6] = assay: Effect on AKT1 gene expression in human PANC1 cells at 400 nM after 6 hrs by RNA sequence analysis relative to control; type: functional; in short: as §1
PANC-1 [7] = assay: Effect on MAPK12 gene expression in human PANC1 cells at 400 nM after 24 hrs by RNA sequence analysis relative to control; type: functional
PANC-1 [8] = assay: Effect on AKT1S1 gene expression in human PANC1 cells at 400 nM after 6 hrs by RNA sequence analysis relative to control; type: functional; in short: as §1
PANC-1 [9] = assay: Effect on PCK2 gene expression in human PANC1 cells at 400 nM after 6 hrs by RNA sequence analysis relative to control; type: functional
[10] = Binding affinity to 5'-FAM/3'-TAMRA labeled HSP90B promoter G-quadruplex DNA (unknown origin) assessed as change in melting temperature at 1 uM by FRET assay
In short: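 FRET melting with FAM/TAMRA dual-labelled oligonucleotides at 400 nM, annealed at 95 °C for 10 min in 60 mM potassium cacodylate pH 7.4 and slowly cooled. Ligand final 1 μM; solution contains 50 mM K+. Fluorescence read every 0.5 °C over 30–100 °C with 30 s hold, excitation 450–495 nm and emission 515–545 nm. ΔTm from curve fitting, triplicate measurements.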

MIA PaCa-2 [11] = assay: Antitumor activity against human MIAPaCa2 cells xenografted in CD-1 nude mouse assessed as change in tumor volume at 15 mg/kg, iv administered twice weekly for 4 weeks measured on day 29 relative to control; type: functional
In short: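 Female CD-1 nude mice (2-3 months, 20−25 g) given 5 x 10^6 MIA PaCa-2 cells subcutaneously in right flank with Matrigel; dosing began once tumors were established (approx. 13 days, mean 0.05 cm3). Eight mice/group, IV in saline twice weekly for 28 days (8 doses) against a saline group. Tumors measured by calliper (length × width × height × π/6), with body weight. Student's t test.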

[12] = Binding affinity to 5'-FAM/3'-TAMRA labeled HSP90A promoter G-quadruplex DNA (unknown origin) assessed as change in melting temperature at 1 uM by FRET assay
In short: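 FRET melting of FAM/TAMRA dual-labelled promoter G4 oligonucleotides, 400 nM, annealed at 95 °C for 10 min in 60 mM potassium cacodylate (pH 7.4) then cooled to RT. Ligand at 1 μM in solution with 50 mM K+. Fluorescence (ex 450–495, em 515–545 nm) read every 0.5 °C over 30–100 °C with a 30 sec hold per step. ΔTm from curve fitting; triplicate measurements.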

MIA PaCa-2 [13] = assay: Effect on IGF2 gene expression in human MIAPaCa2 cells at 400 nM after 6 hrs by RNA sequence analysis relative to control; type: functional; in short: as §1
PANC-1 [14] = assay: Effect on SMO gene expression in human PANC1 cells at 400 nM after 24 hrs by RNA sequence analysis relative to control; type: functional; in short: as §2
MIA PaCa-2 [15] = assay: Effect on mLST8 gene expression in human MIAPaCa2 cells at 400 nM after 6 hrs by RNA sequence analysis relative to control; type: functional; in short: as §2
MIA PaCa-2 [16] = assay: Growth inhibition of human MIAPaCa2 cells after 96 hrs by SRB assay; type: functional, cell-based; conditions: MIA PaCa-2, 96 h
In short: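 Cell lines kept at 37 °C, 5% CO2 in medium with 10% FBS and 2 mM L-glutamine. Compound dissolved in water, filter-sterilised, 10 mM stock diluted into media. Growth read by 96 h sulforhodamine B assay, absorbance at 540 nm. IC50 taken from mean absorbance per concentration as % of untreated wells, >3 individual determinations with standard deviations.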

MIA PaCa-2 [17] = assay: Effect on PFKL gene expression in human MIAPaCa2 cells at 400 nM after 6 hrs by RNA sequence analysis relative to control; type: functional
MIA PaCa-2 [18] = assay: Effect on SMO gene expression in human MIAPaCa2 cells at 400 nM after 24 hrs by RNA sequence analysis relative to control; type: functional; in short: as §2
PANC-1 [19] = assay: Effect on mLST8 gene expression in human PANC1 cells at 400 nM after 24 hrs by RNA sequence analysis relative to control; type: functional; in short: as §2
MIA PaCa-2 [20] = assay: Effect on TEAD2 gene expression in human MIAPaCa2 cells at 400 nM after 24 hrs by RNA sequence analysis relative to control; type: functional; in short: as §2
Mus musculus = assay: Toxicity in CD-1 nude mouse xenografted with human MIAPaCa2 cells assessed as change in tumor ulceration at 15 mg/kg, iv administered twice weekly for 4 weeks measured for 40 days; type: organism-based; conditions: in vivo, 960 h
MIA PaCa-2 [21] = assay: Effect on CTBP1 gene expression in human MIAPaCa2 cells at 400 nM after 6 hrs by RNA sequence analysis relative to control; type: functional; in short: as §1
[22] = Selectivity ratio of IC50 for human MCF7 cells to IC50 for human MIAPaCa2 cells; type: functional
MIA PaCa-2 [23] = assay: Effect on PFKFB4 gene expression in human MIAPaCa2 cells at 400 nM after 24 hrs by RNA sequence analysis relative to control; type: functional
MIA PaCa-2 [24] = assay: Effect on TEAD4 gene expression in human MIAPaCa2 cells at 400 nM after 6 hrs by RNA sequence analysis relative to control; type: functional; in short: as §2
PANC-1 [25] = assay: Effect on mLST8 gene expression in human PANC1 cells at 400 nM after 6 hrs by RNA sequence analysis relative to control; type: functional
MIA PaCa-2 [26] = assay: Effect on RPTOR gene expression in human MIAPaCa2 cells at 400 nM after 24 hrs by RNA sequence analysis relative to control; type: functional; in short: as §2
MIA PaCa-2 [27] = assay: Effect on TP73 gene expression in human MIAPaCa2 cells at 400 nM after 24 hrs by RNA sequence analysis relative to control; type: functional; in short: as §2

`O=C1c2ccc3c4c(c(NCCN5CCCC5)cc(c24)C(=O)N1CCCN1CCOCC1)C(=O)N(CCCN1CCOCC1)C3=O` gave a log2FC (MIA PaCa-2 [1]) of -0.6, a log2FC (PANC-1 [2]) of -0.7 and a log2FC (MIA PaCa-2 [3]) of -1.4. For the same compound, the log2FC (MIA PaCa-2 [4]) was -1.96, the log2FC (MIA PaCa-2 [5]) was -0.86 and the log2FC (PANC-1 [6]) was -0.18. It also gave a log2FC (PANC-1 [7]) of -1.44, a log2FC (PANC-1 [8]) of -0.11 and a log2FC (PANC-1 [9]) of -0.01. For the same compound, the ΔTm [10] was 12.7 °C, the Activity (MIA PaCa-2 [11]) was -73.3% and the ΔTm [12] was 15.7 °C. The log2FC (MIA PaCa-2 [13]) was -2.72, the log2FC (PANC-1 [14]) was -0.82 and the log2FC (MIA PaCa-2 [15]) was -0.76. It also gave an IC50 (MIA PaCa-2 [16]) of 7 nM, a log2FC (MIA PaCa-2 [17]) of 0 and a log2FC (MIA PaCa-2 [18]) of -1.21. The log2FC (PANC-1 [19]) was -1.72, the log2FC (MIA PaCa-2 [20]) was -0.91 and the Activity (Mus musculus) was “Non-Toxic”. The log2FC (MIA PaCa-2 [21]) was -0.52, the “Ratio IC50” value [22] was >20 and the log2FC (MIA PaCa-2 [23]) was -0.93. For the same compound, the log2FC (MIA PaCa-2 [24]) was -0.79, the log2FC (PANC-1 [25]) was -0.54 and the log2FC (MIA PaCa-2 [26]) was -0.68. The log2FC (MIA PaCa-2 [27]) was -1.19.
